The values below come from ChEMBL document CHEMBL1955811, “Inhibition of colony-stimulating-factor-1 signaling in vivo with the orally bioavailable cFMS kinase inhibitor GW2580” (Proc Natl Acad Sci U S A, 2005).

Each structure is given as a SMILES string. pIC50: −log10 of the molar value. The source made the active and inactive calls. The calls are words filed in the database; no cut-off is given here. Where only a bound is given, the exact number is not on record here.

Data set [1] relates to Mus musculus. As to the kind of experiment: Inhibition of thioglycolate-induced macrophage influx into peritoneal cavity in mouse at 80 mg/kg, po BID starting 1 hr before thioglycolate challenge for 4 days. In kind it is functional. The gist of the method:
(§1)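 Female C3H/HEN mice (22-26 g) were dosed orally with compound suspended in 0.5% hydroxypropylmethylcellulose/0.1% Tween 80 (0.2 ml per mouse). Thioglycolate (1.5 ml) was injected i.p. on day 0. On day 4, the peritoneum was lavaged with 5 ml cold PBS containing 40 units/ml heparin, and cells were counted by hemocytometer in 0.1% crystal violet. Data are mean ± SEM; Dunnett's test.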

For data set [2], the system named is Mus musculus. Description: Inhibition of thioglycolate-induced macrophage influx into peritoneal cavity in mouse at 20 mg/kg, po BID administered 7 days before and 4 days after thioglycolate challenge. It is filed as functional. The gist of the method: as §1
Data set [3] in a line: Inhibition of human GST-tagged PKA using biotin-(6-amino caproic acid)-LRRASLGKKK-amide as substrate after 70 mins by scintillation proximity assay. An outline of the steps:
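Catalytic domains of human kinases expressed, isolated and assayed with ATP and the appropriate peptide substrate. Compound tested as a 10- to 12-point dose-response with a top concentration of 20 μM.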
A general note: Scintillation proximity formats need no separation of bound from free tracer.

For data set [4], the system named is HUVEC. Description: Growth inhibition of VEGF-stimulated HUVEC after 3 days by spectrophotometry. The note with it: Homo sapiens, 72 h. It is filed as cell-based. An outline of the steps:
(§2)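 Cells cultured so that added serum or growth factor gave linear growth. Compound tested as a 10- to 12-point dose-response with a top concentration of 20 μM.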

Data set [5] has as its system HUVEC. As to the kind of experiment: Growth inhibition of bFGF-stimulated HUVEC after 3 days by spectrophotometry. It is filed as cell-based. The settings on record: Homo sapiens, 72 h. The gist of the method:
as §2

The test system of data set [6] is Monocyte. As to the kind of experiment: Inhibition of CSF-1-stimulated growth of freshly isolated human monocytes at 1 uM preincubated for 30 mins before inducer addition measured after 5 days by WST-1 method. The note with it: read-out: GI. It is filed as functional. A general note: Tetrazolium dyes change colour on reduction, which living cells bring about.
Data set [7] deals with Monocyte. Description: Inhibition of LPS-stimulated growth of freshly isolated human monocytes at 1 uM preincubated for 30 mins before inducer addition measured after 5 days by WST-1 method. In kind it is functional. The note with it: read-out: GI.
Data set [8] concerns Monocyte. As to the kind of experiment: Effect on LPS-induced IL-6 production in human monocytes at 0.03906 to 20 uM preincubated for 30 mins before LPS stimulation measured after 20 hrs by ELISA. In kind it is functional, cell-based.
In the next data set the test system is Macrophage. Description: Effect on LPS-induced IL-6 production in CSF-1-stimulated human macrophages at 0.03906 to 20 uM preincubated for 30 mins before LPS stimulation measured after 20 hrs by ELISA. It is filed as functional, cell-based. For orientation: In an ELISA, binding on a coated surface is turned into a signal by an enzyme label.
The test system of data set [9] is Osteoclast. Description: Inhibition of human osteoclast attachment to plastic surface assessed cells per cm2 of plastic at 1 uM after 3 days by immunocytochemistry (reference value: 9723 +/- 1380 cells/cm2 of plastic). In kind it is functional. The gist of the method:
(§3)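 Human PBMCs from a healthy volunteer (5 × 10^5 cells in MEM/10% FCS) were seeded on plastic coverslips with RANKL and CSF-1 (30 ng/ml each) for 10 days, with medium changed every 3 days. Compound was added on day 10 (0.1% DMSO final). On day 13, total cells on the coverslips were counted by immunocytochemistry. Data are mean ± SEM.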

The test system of data set [10] is Osteoclast. Description: Inhibition of human osteoclast degradation of bone assessed as reduction in actin ring formation per cm2 of bone at 1 uM after 3 days by immunocytochemistry (reference value: 1546 +/- 232 /cm2 of bone). In kind it is functional.
Data set [11] has as its system Osteoclast. Description: Inhibition of human osteoclast attachment to plastic surface assessed cells per cm2 of plastic at 3 uM after 3 days by immunocytochemistry (reference value: 9723 +/- 1380 cells/cm2 of plastic). In kind it is functional. An outline of the steps:
as §3

Data set [12] deals with Osteoclast. As to the kind of experiment: Inhibition of human osteoclast attachment to plastic surface assessed cells per cm2 of plastic at 10 uM after 3 days by immunocytochemistry (reference value: 9723 +/- 1380 cells/cm2 of plastic). It is filed as functional. The gist of the method:
as §3

The species named for the next data set is Rattus norvegicus. Description: Inhibition of PTH-induced Wistar rat calvarial bone degradation assessed as reduction in DPPD level in media at 0.1 uM after 48 hrs. In kind it is functional. The gist of the method:
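Rat calvaria incubated with PTH plus compound for two consecutive 48-h periods. Medium from the second period assayed for deoxypyridinoline crosslinks (DPPD).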

Data set [13] in a line: Inhibition of PTH-induced Wistar rat fetal long bone degradation assessed as labeled 45Ca release in to media at 0.1 to 0.3 uM after 48 hrs by liquid scintillation spectrometry. It is filed as functional. The gist of the method:
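Fetal rat long bones preloaded with 45CaCl2 and incubated for 24 h. PTH and compound then added; release of labelled calcium into the medium measured 48 h later.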

Data set [14] can be described thus: Cmax in mouse at 20 mg/kg, po. In kind it is ADME, organism-based. The arrangement: dose 20 mg/kg, route oral. The settings on record: in vivo. The gist of the method: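 Female mice given single oral doses (20 or 80 mg/kg) in 0.5% HPMC/0.1% Tween 80. Three mice killed with CO2 per time point; plasma extracted with isopropyl alcohol/acetonitrile, then vortexed, sonicated and centrifuged. Quantified by LC/MS (APCI positive mode, multiple-reaction monitoring) against a standard curve prepared in plasma.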

The nature of data set [15]: Protein binding in cell-culture media with 10% fetal calf serum at 3 uM. In kind it is ADME, cell-free, Bos taurus. The settings on record: cattle, read-out: PB (converted). The gist of the method: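 Compound at 3 μM was added to triplicate samples and incubated 1 h at 37°C. Samples were centrifuged through a 30,000-MW filter (1,500 × g, 15 min, 4°C). Percent bound was calculated from compound concentrations in the filtrate and retentate.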

The subject of data set [16] is Mus musculus. Description: Inhibition of LPS-stimulated TNF production in mouse at 40 mg/kg, po administered 0.5 hr before LPS challenge measured […] after LPS challenge. In kind it is functional.
In data set [17] the test system is Mus musculus. Description: Inhibition of LPS-stimulated TNF production in CSF-1 primed mouse at 40 mg/kg, po administered 4.5 hr before LPS challenge and CSF-1 priming measured […] after LPS challenge. It is filed as functional.
The test system of data set [18] is Mus musculus. Description: Inhibition of LPS-stimulated IL-6 production in mouse at 40 mg/kg, po administered 0.5 hr before LPS challenge measured […] after LPS challenge. In kind it is functional.
The test system of data set [19] is Mus musculus. Description: Inhibition of LPS-stimulated IL-6 production in CSF-1 primed mouse at 40 mg/kg, po administered 4.5 hr before LPS challenge and CSF-1 priming measured […] after LPS challenge. In kind it is functional.
For data set [20], the system named is Mus musculus. As to the kind of experiment: Inhibition of thioglycolate-induced macrophage influx into peritoneal cavity in mouse at 20 mg/kg, po BID starting 1 hr before thioglycolate challenge for 4 days. It is filed as functional. An outline of the steps: as §1
The test system of data set [21] is Osteoclast. As to the kind of experiment: Inhibition of human osteoclast degradation of bone assessed as reduction in actin ring formation per cm2 of bone at 10 uM […] by immunocytochemistry (reference value: 1546 +/- 232 /cm2 of bone).

With `COc1ccc(COc2ccc(Cc3cnc(N)nc3N)cc2OC)cc1` [GW632580X], the inhibition in vivo (as a rule, how much of the control response was suppressed) at 80 mg/kg with Mus musculus [1] was 25%. Moreover, the inhibition in vivo at 20 mg/kg in the data set with Mus musculus [2] amounted to 8%; with Mus musculus [20], 17%. The negative-log IC50 (pIC50) (in general, −log10 of the IC50, conventionally taken in molar units) in [3] was less than 5.00; in the data set with HUVEC [4], 4.92; in the data set on HUVEC [5], less than 5.00. Further, the inhibition of growth at 1 µM in the data set with Monocyte [6] came out at 100%; in the data set with Monocyte [7], 50%. The outcome in the data set with Monocyte [8] and with Macrophage was inactive. Moreover, the Activity in the data set with Osteoclast [9] was 2984 /cm2; with Osteoclast [10], 479 /cm2; in the data set with Osteoclast [11], 3369 /cm2; in the data set on Osteoclast [12] it was 2728 /cm2; in the data set on Osteoclast [21] it was 0 /cm2. For the same compound, the inhibition (in general, the drop in the measured response relative to a control, in per cent) in the data set filed under Rattus norvegicus turned out to be 80%. The “inhibition (INH)” value in [13] came to 30%. Moreover, the Cmax (as a rule, the highest concentration seen after dosing) in data set [14] was 1400 nM. Also, the fraction unbound at 3 µM in [15] was 0.76. For the same compound, the inhibition in vivo at 40 mg/kg in the data set on Mus musculus [16] is 68%; in the data set on Mus musculus [17], 58%; in the data set with Mus musculus [18], 20%; in the data set on Mus musculus [19], 49%.
